# Source: PubChem
# The list is not random: actives were taken first. Their share in the collection is about 3%.
# KCC2 mod: KCC2 (human) Cl- transport modulation; Q9H2X9; KCC2 cells, thallium flux FluoZin-2 fluorescence; B-score of Tl+ flux slope (higher = more flux/activation; lower = inhibition) at 10 µM; 2.2% of 190,000 active;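 active = thallium flux slope and its plate-corrected score both differing from the plate sample mean at a set confidence after two filtering rounds, in either direction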;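 note: slope of fluorescence scaled to starting intensity during 10 to 20 s after thallium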
# PKD1 inh: inhibitors of human PKD1 kinase | Q15139 | AID 797 | inhibition, % (concentration not given with the values) | 0.056% of 200,000 active | PKD1 kinase fluorescence polarization assay; in the data active = inhibition above about 50%
# ROMK mod: modulates human ROMK potassium channel activity. P48048. Tet-inducible ROMK, thallium flux fluorescence; actives lie on both sides. B-score at 10 µM. 2% of 130,000 active;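 active = signal ratio slope over the read window, or its plate-corrected B-score, at least 3 SD from the plate mean, either direction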;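 note: B-score of the F/F0 ratio slope over 7 to 12 s after thallium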
# Rad51 HR inh: Rad51 (human) homologous recombination inhibition; 0.085% of 200,000 active; hRad51 DNA strand exchange, fluorescence dequenching; Q06609; inhibition, % at 10 µM;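 active = inhibition above 40% at the single screening dose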
# Target sequence (Q06609 whole entry, looked up): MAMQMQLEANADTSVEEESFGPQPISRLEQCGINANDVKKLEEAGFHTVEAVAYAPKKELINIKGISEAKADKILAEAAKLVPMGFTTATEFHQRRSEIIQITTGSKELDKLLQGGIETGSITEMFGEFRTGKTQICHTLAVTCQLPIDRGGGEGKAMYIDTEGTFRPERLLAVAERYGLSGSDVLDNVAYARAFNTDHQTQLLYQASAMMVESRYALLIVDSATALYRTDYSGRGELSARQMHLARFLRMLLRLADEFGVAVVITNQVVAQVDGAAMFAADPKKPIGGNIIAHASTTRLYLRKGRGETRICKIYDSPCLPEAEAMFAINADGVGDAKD
#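 System: hRad51 filaments on single-stranded DNA; reagent: Fluorescein- and BHQ1-tagged 47-mer duplex; compound dosing: one concentration, 10 µM final; timing: filaments 15 min 37 °C, then compound 30 min; measured by: fluorescein emission 520 nm, excitation 485 nm; benchmarks: per-plate controls and blanks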
# ROMK hit retest: retested hit modulating human ROMK potassium channel. shares compounds with ROMK mod. ROMK thallium flux, fluorescence ratio; hits give low values. normalized thallium flux (F/F0 slope) at 10 µM. 54% of 3,000 active;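 active = Flux at 10 µM at least 3 SD below or above vehicle control mean in one or both replicates; inconclusive = no clear call, values can overlap the other calls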
# A number is an active result; - = inactive; ? = inconclusive; . = no result shown.
SMILES,KCC2 mod,PKD1 inh,ROMK mod,Rad51 HR inh,ROMK hit retest
CCOc1ccc(OCc2ccc(C(=O)Nc3cccnc3)o2)cc1,-,-,.,-,.
CCN(c1ccccc1)c1ncnc2c1cnn2-c1ccccc1,.,-,.,-,0.055
O=S1(=O)CCC(NC(=S)N2CCOCC2)C1 (stereo not given),-,-,-,-,.
N#C/C(C(N)=O)=C1/CCc2ccccc2N1,-,-,4.7,-,-
Cc1ccc(-c2ccc(/C=N/c3ncn[nH]3)o2)cc1Cl,-,-,3.4,-,-
O=C(NC(=S)N1CCCc2ccccc21)c1ccccc1,.,-,.,-,.
CCCCCOc1ccc(Br)cc1CSC(=N)N,-,-,.,-,0.042
COc1ccc(C(=O)CSc2nnc(Cc3ccccc3)o2)cc1,-,-,.,-,.
CC(=O)NC12CC3CC(C1)CC(C(=O)OCC(=O)Nc1ncc(Cl)cc1Cl)(C3)C2,-,-,-4,-,-
C=CCn1c(Sc2ccccc2)nc2c1c(=O)[nH]c(=O)n2C,-,-,.,-,.
CCC(C)C(N)C(=O)NC(CCC(=O)OCc1ccccc1)C(N)=O (stereo not given),.,-,-,-,.
Cc1ccc(C2C(C#N)=C(N)Oc3nc(-c4ccccc4)[nH]c32)o1 (stereo not given),-,-,.,-,?
N#CC1=C(N)Oc2nc(-c3ccccc3)[nH]c2C1c1cccnc1 (stereo not given),-,-,-,-,.
Cc1cccc(NC(=O)CSc2nnc(NC(=O)c3ccc(S(=O)(=O)N4CCOCC4)cc3)s2)c1C,-,-,-,-,-
CCOc1ccc(N2C(=O)CC(NCCNc3ccc(C(=O)c4cccs4)cc3)C2=O)cc1 (stereo not given),-,-,.,-,.
CCN1C(=O)S/C(=C/c2c(OCc3ccc(C(=O)O)cc3)ccc3ccccc23)C1=O,-,-,3.9,.,-
CC(C)CCSc1nc2c(c(=O)[nH]c(=O)n2C)n1CCCc1ccccc1,-,-,.,-,-
O=C(O)c1ccc2c(c1)C1C=CCC1C(c1cc3c(cc1Br)OCO3)N2 (stereo not given),.,-,4,-,-
O=C(CSc1ccc(-c2ccc(F)cc2)nn1)NCC1CCCO1 (stereo not given),-,-,-,.,.
CCOC(=O)C(CCCP(=O)(c1ccccc1)c1ccccc1)(NC(C)=O)C(=O)OCC,-,.,.,.,.
Cc1ccc(NC(=O)CSc2ccc3nnc(CCNC(=O)c4ccccc4)n3n2)c(C)c1,-,-,-,-,.
COc1ccc(Br)cc1CSC(=N)N,-,-,-,-,.
N#Cc1ccc(C(=O)Nc2ccc([N+](=O)[O-])cc2)c(F)c1,-,-,-,-,.
COc1ccc(OC)c(C2=C[N+](=O)C(C)(C)C(C)(C)N2[O-])c1,-,-,4.6,-,-
O=C(NCc1nnc(SCC(=O)N2CCc3ccccc32)o1)c1cccs1,-,-,-,-,.
SMILES,KCC2 mod,PKD1 inh,ROMK mod,Rad51 HR inh,ROMK hit retest
CCn1c(=O)c(C)nn2c3ccccc3nc12,-,-,.,-,-
Cn1cc(Br)c(C(=O)Nc2nccs2)n1,-,-,-,.,.
CCOC(=O)N1CCN(C(=O)COc2cccc3c2CCN(Cc2cccc(C)c2)C3=O)CC1,-,-,.,-,0.064
Cc1nc(Cl)c(C(=O)NC(C)(C)C)c(C)c1Cl,-,-,-,-,.
Cc1nc(=S)c2ccccc2[nH]1,.,-,-,-,.
O=S(=O)(Cc1ccccc1)Nc1ccc(S(=O)(=O)NCC2CCCO2)cc1 (stereo not given),.,-,.,-,-
Cc1ccccc1-n1c(C)nnc1SCC(=O)N(C)C1CCS(=O)(=O)C1 (stereo not given),-,-,-,-,.
COc1cc(/C=C/C(=O)O)cc(S(=O)(=O)NC2CC2)c1OC,-,-,-,-,.
CC(C)CC(=O)NC(=S)Nc1ccc(NC(=O)c2ccco2)cc1,-,-,-,.,.
Cc1ccc(-n2c(SCC(=O)N(C)C3CCS(=O)(=O)C3)nc3ccccc3c2=O)cc1 (stereo not given),-,-,-,-,.
O=C(c1ccco1)N1CCN(S(=O)(=O)c2ccc(Oc3ccccc3)cc2)CC1,.,-,.,-,0.067
O=C(O)c1ccc(/C=N/n2cc(-c3ccccc3)[nH]c2=S)cc1,-,.,.,-,.
CC1CCCN(c2nc3nonc3nc2N2CCCC(C)C2)C1 (stereo not given),-,-,-,-,.
O=C(CCCOc1ccccc1)Nc1nc2ccccc2[nH]1,-,-,-,-,.
O=C(CSc1nc2ccccc2o1)N1CCN(S(=O)(=O)c2ccc3ccccc3c2)CC1,-,-,-3.6,-,-
O=[N+]([O-])c1ccc(CN2CCOCCOCCN(Cc3ccc([N+](=O)[O-])cc3)CCOCC2)cc1,-,-,-9.9,.,0.012
Cc1ccc(C(=O)c2cc([N+](=O)[O-])ccc2N2CCCCC2)c(C)c1,-,-,2.7,.,-
CC(CSc1nc2ccccc2s1)Cn1c(N2CCCC2)nc2c1c(=O)[nH]c(=O)n2C (stereo not given),.,-,-3.1,-,0.06
Cc1sc2cc3c(c(C(=O)c4ccccc4)[n+]2c1C)-c1cccc2cccc-3c12,-,-,-3.1,.,0.055
O=S(=O)(Cc1ccccc1)NCC1CCCO1 (stereo not given),-,-,.,-,.
CC(=O)NC(C)c1nc2ccccc2n1CC(=O)NC(C)CCc1ccccc1 (stereo not given),-,-,-,-,.
Cn1ncc(Br)c1C(=O)NC(=S)N1CCN(c2ccccn2)CC1,-,-,-,-,.
COc1ccc(NC(=O)CCN2CCN(S(=O)(=O)c3cc(Cl)ccc3OC)CC2)cc1,.,-,-3.3,-,0.061
CCc1nnc(NC(=O)C2CCC(CNc3c(N4CCCCC4)c(=O)c3=O)CC2)s1 (stereo not given),-,.,-11.9,-,-
CCCN1CCC(NC(=S)Nc2ccc([N+](=O)[O-])cc2)CC1,-,-,-4.4,.,0.056
SMILES,KCC2 mod,PKD1 inh,ROMK mod,Rad51 HR inh,ROMK hit retest
O=C(C1CCCN(S(=O)(=O)c2ccc(Cl)cc2)C1)N(Cc1cccs1)C1CC1 (stereo not given),-,-,-4,-,0.058
CCCCCCCOC(=O)C[N+](C)(C)CCOC1CC2CCC1(C)C2(C)C (stereo not given),-,-,.,-,0.043
Cc1ccc(C)c(N2CCN(C(=O)c3ccc(CSc4nc5ccncc5[nH]4)cc3)CC2)c1,-,-,-4.2,-,-
Cc1ccc(Oc2c(C(N)=O)cc([N+](=O)[O-])cc2[N+](=O)[O-])cc1,-,-,-2.3,-,0.035
CCCCC1=CC2=CC(=O)C(C)(OC(=O)c3ccc(Cl)nc3)C(=O)C2=CO1 (stereo not given),.,.,.,-,.
CCN(CC)c1ccc(N=Cc2cc(Br)ccc2O)cc1,-,-,-5.6,-,0.064
CCN1CCc2nc3ccccc3c(C(=O)Nc3ccc(F)cc3)c2C1,-,.,-3.3,-,-
CCN(CC)Cc1c(O)ccc2c([N+](=O)[O-])c(C)n(-c3ccc(OC)cc3)c12,-,-,-4.8,-,?
C#CCOCCOCCOCCNc1nc(N2CCN(C(=O)[C@H](Cc3cc4ccccc4[nH]3)n3cc([C@@H](N)Cc4ccc(O)cc4)nn3)CC2)nc(N2CCN(C(=O)[C@H](Cc3cc4ccccc4[nH]3)n3cc([C@@H](N)CC(C)C)nn3)CC2)n1,-,.,.,.,0.045
CCC(C)(C)NC(=O)c1cc(S(=O)(=O)N2CCCCC2)ccc1N1CCOCC1,.,-,-,-,.
CCc1nc(CN2CCN(c3cc(C(F)(F)F)ccn3)CC2)c(C)[nH]1,-,.,-,-,.
COc1ccc(C2=CSC3=NNC4(CCCCC4)NN23)cc1,-,-,-,-,.
COc1cc(/C=C2\CC/C(=C\c3ccc(OCCO)c(OC)c3)C2=O)ccc1OCCO,-,-,-2.4,-,?
